pEC50: −log10 of the molar value. The source made the active and inactive calls. No cut-off for these calls is given here.
What was measured:
[1] = Selectivity index, ratio of CC50 for cytotoxicity against human HepG2 cells to EC50 for Antitrypanosomal activity against bloodstream forms of Trypanosoma brucei brucei strain 427; format: toxicity, cell-based; conditions: read-out: Selectivity Index
[2] = Metabolic stability in mouse liver S9 fraction assessed as half life at 0.1 uM measured for every 15 mins by HPLC-MS/MS analysis; format: ADME, subcellular; conditions: s9, 0.25 h
[3] = test system: Trypanosoma brucei rhodesiense; test: Antitrypanosomal activity against bloodstream forms of Trypanosoma brucei rhodesiense STIB 900 assessed as growth inhibition incubated for 70 hrs followed by treated with resazurin 2 to 4 hrs by resazurin based fluorescence assay; format: functional, organism-based
In short: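 Bloodstream STIB 900 at 2x10^4 parasites/well in HMI-9 with 15% heat-inactivated horse serum. Eleven 3-fold dilutions spanned 100 to 0.002 μM. Plates ran 70 h at 37 °C in 5% CO2, then resazurin for 2–4 h. Fluorescence read at ex/em 536/588 nm; melarsoprol was the control.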

[4] = test system: Trypanosoma brucei brucei; test: Antitrypanosomal activity against bloodstream forms of Trypanosoma brucei brucei strain 427 assessed as growth inhibition measured after 48 hrs by Alamar blue assay; format: functional, organism-based; conditions: Trypanosoma brucei, 427, 48 h
In short: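 Bloodstream T. b. brucei 427 at 5 x 10^3 cells/well in supplemented HMI-9 with 10% FBS. Compounds in DMSO over 0.01–50 μM, triplicates. After 48 h exposure, Alamar blue was added for 4 h at 37°C. Fluorescence read at ex/em 530/590 nm; suramin was the positive control. EC50 = half-maximal trypanosomal viability.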

[5] = Metabolic stability in mouse liver microsomes assessed as half life at 0.1 uM measured for every 15 mins by HPLC-MS/MS analysis; format: ADME, Microsome; conditions: 0.25 h
[6] = test system: Trypanosoma brucei gambiense; test: Antitrypanosomal activity against bloodstream forms of Trypanosoma brucei gambiense 130R assessed as growth inhibition incubated for 68 hrs followed by treated with resazurin 4 to 6 hrs by resazurin based fluorescence assay; format: functional, organism-based
In short: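 Bloodstream 130R at 4x10^4 parasites/well in HMI-9 with 15% heat-inactivated fetal calf and 5% human serum. Eleven 3-fold dilutions spanned 100 to 0.002 μM. Plates ran 68 h at 37 °C in 5% CO2, then resazurin for 4–6 h. Fluorescence read at ex/em 536/588 nm; melarsoprol was the control.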

[7] = Selectivity index, ratio of CC50 for cytotoxicity against human HepG2 cells to EC50 for Antitrypanosomal activity against bloodstream forms of Trypanosoma brucei rhodesiense STIB 900; format: toxicity, cell-based
[8] = test system: HepG2; test: (§1) Cytotoxicity against human HepG2 cells assessed as cell growth measured after 72 hrs mby MTT assay; format: toxicity, cell-based; conditions: hepg2, 72 h
In short: (§2)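 HepG2 in DMEM:F12 with 10% FBS were seeded at 5 x 10^5 cells/mL and allowed 18-24 h. Compounds in DMSO over 0.01–300 μM for 72 h. MTT was then added for 30 min, formazan dissolved in DMSO and absorbance read at 550 nm. Triplicates; SDS (10%) and podophyllotoxin were the controls. CC50 = half-maximal cellular viability.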

[9] = test system: Trypanosoma brucei rhodesiense; test: Inhibition of Trypanosoma brucei rhodesiense MVAT4 strain Cathepsin-L expressed in Pichia pastoris at 10 uM relative to control
In short: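 Trypanosomal cathepsin L, expressed in Pichia pastoris and purified, was tested at 10 μM after 1 hour. The read-out was percentage inhibition, with E-64 as positive control.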

[10] = Selectivity index, ratio of CC50 for cytotoxicity against human HepG2 cells to EC50 for Antitrypanosomal activity against bloodstream forms of Trypanosoma brucei gambiense 130R; format: toxicity, cell-based
[11] = Tmax in mouse at 25 mg/kg, po; format: ADME, organism-based; conditions: in vivo
[12] = Half life in mouse at 25 mg/kg, po; format: ADME, organism-based; conditions: in vivo
[13] = as §1; format: toxicity, cell-based; conditions: HepG2 cells; in short: as §2
[14] = AUC (0 to infinity) in C57BL/6 mouse at 1 mg/kg, iv measured upto 24 hrs by LC-MS/MS analysis; format: ADME, organism-based; conditions: in vivo
In short: (§3)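 Fasted male C57BL/6 mice (n = 3/group) were given a single IV dose of 1 mg/kg. Vehicle was 5% DMSO, 10% solutol and 85% PBS with 20% Captisol, at 1 mL/kg. Blood was taken at 0.083, 0.25, 0.5, 1, 2, 4, 6, 8 and 24 h and spun at 4°C to plasma. Plasma levels were measured by LC-MS/MS and parameters derived by non-compartmental analysis.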

[15] = Apparent volume of distribution in C57BL/6 mouse at 1 mg/kg, iv measured upto 24 hrs by LC-MS/MS analysis; format: ADME, organism-based; conditions: in vivo, read-out: Vz; in short: as §3
[16] = Half life in C57BL/6 mouse at 5 mg/kg, po measured upto 24 hrs by LC-MS/MS analysis; conditions: in vivo
[17] = Tmax in C57BL/6 mouse at 5 mg/kg, po measured upto 24 hrs by LC-MS/MS analysis; conditions: in vivo
[18] = AUC (0 to t) in C57BL/6 mouse at 1 mg/kg, iv measured upto 24 hrs by LC-MS/MS analysis; format: ADME, organism-based; conditions: in vivo; in short: as §3
[19] = Volume of distribution at steady state in C57BL/6 mouse at 1 mg/kg, iv measured upto 24 hrs by LC-MS/MS analysis; format: ADME, organism-based; conditions: in vivo, read-out: Vdss; in short: as §3
[20] = Mean residence time in C57BL/6 mouse at 5 mg/kg, po measured upto 24 hrs by LC-MS/MS analysis; conditions: in vivo
[21] = Initial plasma concentration in C57BL/6 mouse at 1 mg/kg, iv measured upto 24 hrs by LC-MS/MS analysis; format: ADME, organism-based; in short: as §3
[22] = Cmax in C57BL/6 mouse at 5 mg/kg, po measured upto 24 hrs by LC-MS/MS analysis; conditions: in vivo
[23] = AUC (0 to infinity) in C57BL/6 mouse at 5 mg/kg, po measured upto 24 hrs by LC-MS/MS analysis; conditions: in vivo
[24] = AUC (0 to t) in C57BL/6 mouse at 5 mg/kg, po measured upto 24 hrs by LC-MS/MS analysis; conditions: in vivo
[25] = test system: Trypanosoma brucei brucei; test: In vivo antitrypanosomal activity against Trypanosoma brucei brucei AnTat1.1 trypomastigotes expressing Renilla luciferase infected in BALB/c mouse assessed suppression of parasite growth at 100 mg/kg, po treated for 5 days; conditions: time 5.0 day
[26] = test system: Trypanosoma brucei brucei; test: In vivo antitrypanosomal activity against Trypanosoma brucei brucei AnTat1.1 trypomastigotes expressing Renilla luciferase infected in BALB/c mouse assessed suppression of parasite growth at 100 mg/kg, ip treated for 5 days; conditions: time 5.0 day
[27] = test system: Trypanosoma brucei rhodesiense; test: In vivo antitrypanosomal activity against Trypanosoma brucei rhodesiense infected in female NMRI mouse assessed survival rate at 200 mg/kg, po qd measured upto 60 days; conditions: time <= 60.0 day
[28] = Clearance in C57BL/6 mouse at 1 mg/kg, iv measured upto 24 hrs by LC-MS/MS analysis; format: ADME, organism-based; conditions: in vivo; in short: as §3
[29] = test system: Trypanosoma brucei brucei; test: In vivo antitrypanosomal activity against Trypanosoma brucei brucei AnTat1.1 trypomastigotes expressing Renilla luciferase infected in BALB/c mouse assessed reduction in parasitemia at 100 mg/kg, po treated for 5 days; conditions: time 5.0 day
[30] = Oral bioavailability in C57BL/6 mouse at 5 mg/kg measured upto 24 hrs by LC-MS/MS analysis; conditions: in vivo
[31] = Half life in C57BL/6 mouse at 1 mg/kg, iv measured upto 24 hrs by LC-MS/MS analysis; format: ADME, organism-based; conditions: in vivo; in short: as §3
[32] = Mean residence time in C57BL/6 mouse at 1 mg/kg, iv measured upto 24 hrs by LC-MS/MS analysis; format: ADME, organism-based; conditions: in vivo; in short: as §3

Structure (SMILES) | selectivity ratio [1] | pEC50 [3] | pEC50 [4] | t1/2 [5] | pEC50 [6] | CC50 [8] | inhibition [9] | further results
O=C(NC/C=C/S(=O)(=O)c1ccccc1)c1ccc([N+](=O)[O-])o1 | 60.6 | 5.75 | 6.01 | > 60 min | 6.70 | 59.4 µM | 17.7% | t1/2 [2]: 12.99 min; selectivity ratio [7]: 33.5
CS(=O)(=O)CCCNC(=O)c1cccs1 |  |  | < 4.52 |  |  | > 150 µM | inactive | 
CNC(=O)/C=C/CNC(=O)c1ccc([N+](=O)[O-])o1 |  | 6.66 | 5.77 |  | 6.33 | > 75 µM | 17% | 
CS(=O)(=O)CCCNC(=O)c1ccc([N+](=O)[O-])s1 | 76.4 |  | 5.89 |  |  | 98.6 µM | 11.1% | 
CNC(=O)/C=C/[C@H](CCc1ccccc1)NC(=O)c1ccc([N+](=O)[O-])o1 | 139 | 6.85 | 6.52 | > 60 min | 7.22 | 41.7 µM | 54.8% | t1/2 [2]: 20.49 min; selectivity ratio [7]: 298; selectivity ratio [10]: 694
CS(=O)(=O)/C=C/CNC(=O)c1cccs1 |  |  | < 4.52 |  |  | > 300 µM | 23.6% | 
O=C(NC/C=C/S(=O)(=O)c1ccccc1)c1ccc([N+](=O)[O-])s1 |  | 6.21 | 5.20 |  | 6.49 | 20.4 µM |  | 
CSc1ccc(OCc2ncc([N+](=O)[O-])n2C)cc1 [FEXINIDAZOLE] |  |  |  |  |  |  |  | Tmax [11]: 15 min; half-life [12]: 48 min
CS(=O)(=O)/C=C/CNC(=O)c1ccc([N+](=O)[O-])o1 | 49.5 | 7.30 | 6.36 | > 60 min | 7.22 | 21.8 µM | 21.2% | 
O=C(NCCCS(=O)(=O)c1ccccc1)c1ccc([N+](=O)[O-])o1 | 45 |  | 6.00 |  |  | 44.6 µM | 15% | 
CS(=O)(=O)/C=C/CNC(=O)c1ccc([N+](=O)[O-])s1 | 154 | 6.92 | 6.19 | > 60 min | 6.60 | 98.7 µM | 23.2% | t1/2 [2]: > 60 min; selectivity ratio [7]: 822; selectivity ratio [10]: 395
Nc1nc(N)nc(Nc2ccc([As]3SCC(CO)S3)cc2)n1 (stereo not given) [MELARSOPROL] |  | 8.00 |  |  | 8.00 |  |  | 
O=C(N[C@H](/C=C/S(=O)(=O)c1ccccc1)CCc1ccccc1)c1ccc([N+](=O)[O-])o1 |  | 5.56 | 6.96 |  | 7.15 |  | 78.1% | CC50 at 72 h [13]: 5.17 µM
CNC(=O)CCCNC(=O)c1cccs1 |  |  | < 4.52 |  |  | > 300 µM | inactive | 
Cc1ncc([N+](=O)[O-])n1CC(=O)N[C@H](/C=C/S(=O)(=O)c1ccccc1)CCc1ccccc1 |  |  | < 4.30 |  |  | > 300 µM | 44.1% | 
O=C(N[C@H](/C=C/S(=O)(=O)c1ccccc1)CCc1ccccc1)c1cc(Cl)c([N+](=O)[O-])[nH]1 |  |  | 4.51 |  |  | > 160 µM | 26.7% | 
CNC(=O)CCCNC(=O)c1ccc([N+](=O)[O-])s1 | 16.9 | 5.71 | 5.39 |  | 5.73 | 69.5 µM | inactive | selectivity ratio [7]: 35.5; selectivity ratio [10]: 37
CNC(=O)/C=C/[C@H](CCc1ccccc1)NC(=O)c1ccc([N+](=O)[O-])s1 | 333 | 7.40 | 6.74 | > 60 min | 7.52 | 60 µM | 58.4% | t1/2 [2]: 19.49 min; selectivity ratio [7]: 1500; selectivity ratio [10]: 2000
O=C(NC/C=C/S(=O)(=O)c1ccccc1)c1ccco1 | 34 |  | 5.71 |  |  | 66.3 µM | 30.6% | 
CNC(=O)/C=C/CNC(=O)c1ccc([N+](=O)[O-])s1 |  | 6.85 | 6.27 | > 60 min | 6.89 | > 75 µM | 43.9% | AUC [14]: 343.2 ng·h/mL; Vd [15]: 1.7 L/kg; half-life [16]: 30 min; Tmax [17]: 18 min; t1/2 [2]: > 60 min; AUC(0-t) at 24 h [18]: 333 ng·h/mL; Vd [19]: 1.6 L/kg; MRT [20]: 54 min; C0 at 24 h [21]: 636 ng/mL; Cmax [22]: 1650 ng/mL; AUC [23]: 1702.8 ng·h/mL; AUC(0-t) at 24 h [24]: 1700 ng·h/mL; Activity [25]: Active; Activity [26]: Active; Activity [27]: Active; clearance [28]: 48.8 mL/min/kg; Activity [29]: Active; F [30]: 99.2%; half-life [31]: 24 min; MRT [32]: 30 min
